# Data from PMC7398576 (Oncogene, 2020).
# How the values were obtained:
# p53-Cluc fusion protein = p53-Cluc fusion protein (UniProt P04637+P08659, D436G/I423L/L530R); test: p53-Cluc luciferase fragment complementation DNA-binding assay; type: biochemical; conditions: read-out: IC50, inhibition of p53 sequence-specific DNA binding in vitro
# Method in brief: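 The cell-free reaction used crude E. coli BL21(DE3) extracts: ZF1-Nluc plus p53-Cluc, each expressed from pET-28b with 1 mM IPTG and 0.1 mM ZnCl2 at 18 °C for 18 h. DNA was 50 ng plasmid carrying 12 paired ZF1/p53 sites. Buffer was 100 mM potassium phosphate pH 7.8, 1 mM ZnCl2, 5% glycerol, 1 mM DTT. After 35 min at 32 °C, luciferin/ATP substrate was added, 10 min at 23 °C, then luminescence read. Three experiments.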
# p53 [1] = molecular target: T1, p53 (Homo sapiens, UniProt P04637); test: ZF1-Nluc/ZF2-Cluc DNA-binding competition assay; type: biochemical; conditions: at low micromolar concentrations
# p63γ = p63γ (Homo sapiens, UniProt Q9H3D4); test: ZF1-Nluc/ZF2-Cluc DNA-binding competition assay, p63γ; type: biochemical; conditions: at low micromolar concentrations
# p63γ, sequence (Q9H3D4 40-487 isoform Q9H3D4-5 limits assumed): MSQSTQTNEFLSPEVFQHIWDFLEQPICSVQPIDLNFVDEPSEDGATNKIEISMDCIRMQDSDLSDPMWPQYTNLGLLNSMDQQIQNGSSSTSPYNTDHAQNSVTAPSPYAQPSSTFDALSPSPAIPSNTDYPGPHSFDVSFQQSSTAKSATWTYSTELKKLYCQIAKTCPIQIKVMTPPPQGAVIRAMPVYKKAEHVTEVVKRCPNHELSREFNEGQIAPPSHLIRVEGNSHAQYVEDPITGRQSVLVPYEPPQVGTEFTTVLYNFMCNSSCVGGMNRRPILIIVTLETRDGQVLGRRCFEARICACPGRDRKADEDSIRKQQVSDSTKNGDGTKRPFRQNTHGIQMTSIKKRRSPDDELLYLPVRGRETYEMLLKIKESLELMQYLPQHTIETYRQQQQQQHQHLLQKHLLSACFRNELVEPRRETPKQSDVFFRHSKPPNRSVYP
# p73β = p73β (Homo sapiens, UniProt O15350); test: ZF1-Nluc/ZF2-Cluc DNA-binding competition assay, p73β; type: biochemical; conditions: at low micromolar concentrations
# p73β, sequence (O15350 1-499 isoform O15350-2, species assumed): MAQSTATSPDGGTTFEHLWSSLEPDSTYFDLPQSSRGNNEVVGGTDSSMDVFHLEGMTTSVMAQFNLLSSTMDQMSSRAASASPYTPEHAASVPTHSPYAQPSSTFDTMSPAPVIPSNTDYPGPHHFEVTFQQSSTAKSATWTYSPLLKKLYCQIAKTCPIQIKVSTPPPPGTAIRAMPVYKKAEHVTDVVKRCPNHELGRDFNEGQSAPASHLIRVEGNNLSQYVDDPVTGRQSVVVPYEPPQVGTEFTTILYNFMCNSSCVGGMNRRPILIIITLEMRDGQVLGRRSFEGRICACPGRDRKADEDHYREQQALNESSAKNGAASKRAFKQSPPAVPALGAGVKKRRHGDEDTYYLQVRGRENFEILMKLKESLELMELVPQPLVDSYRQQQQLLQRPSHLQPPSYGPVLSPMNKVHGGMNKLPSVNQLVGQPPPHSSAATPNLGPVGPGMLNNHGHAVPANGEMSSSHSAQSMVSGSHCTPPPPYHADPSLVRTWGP
# TCF1 [2] = molecular target: T2, TCF1 (Homo sapiens, UniProt P36402); test: TCF1-specific zinc finger competition assay; type: biochemical
# T2 sequence (P36402 whole entry): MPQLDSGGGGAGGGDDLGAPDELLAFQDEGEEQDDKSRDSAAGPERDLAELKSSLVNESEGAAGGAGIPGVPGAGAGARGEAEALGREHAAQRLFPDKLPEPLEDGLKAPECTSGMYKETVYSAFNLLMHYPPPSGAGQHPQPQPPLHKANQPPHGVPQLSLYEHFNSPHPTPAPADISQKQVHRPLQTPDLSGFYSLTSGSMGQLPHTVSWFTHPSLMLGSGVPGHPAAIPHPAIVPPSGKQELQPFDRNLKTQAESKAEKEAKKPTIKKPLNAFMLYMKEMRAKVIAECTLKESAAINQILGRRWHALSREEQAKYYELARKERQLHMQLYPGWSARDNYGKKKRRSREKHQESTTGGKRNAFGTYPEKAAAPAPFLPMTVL
# p53 [3] = molecular target: T1, p53; test: Biotinylated oligonucleotide pull down assay, p53 western blot; type: biochemical; conditions: for Inhibition of p53 DNA binding in oligonucleotide pull down: full-length p53
# Method in brief: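 Pull-down: p53 (~0.1 μl E. coli lysate, 100 ng) with 2 μg poly(dI-dC) and 100 ng biotinylated duplex oligo carrying the p53 site, in Tris pH7.2/150 mM NaCl DNA-binding buffer, 30 min at 4 °C. Captured on streptavidin magnetic beads 30 min at 4 °C, washed three times, boiled, p53 western blot. Pre-treated bead-bound FLAG-p53: 10 μM, 30 min, washed 3 min or 3 h, FLAG-peptide eluted.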
# TCF1 [4] = molecular target: T2, TCF1; test: Biotinylated oligonucleotide pull down assay, FLAG-TCF1; type: biochemical
# [5] = molecular target: zinc finger proteins (ZF1-Nluc/ZF2-Cluc complementation) (Photinus pyralis, UniProt P08659, D436G/I423L/L530R); test: ZF1-Nluc/ZF2-Cluc complementation in the absence of p53; type: biochemical
# p53 [6] = molecular target: T1, p53; test: ChIP of p53 at target promoters in U2OS cells; type: cell-based
# Method in brief: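 U2OS cells in DMEM/10% FBS, given test compound alone or with IR for 4 h. Chromatin immunoprecipitation with DO-1 anti-p53. Precipitated DNA quantified by SYBR Green real-time PCR with primers for the p21 and MDM2 promoters.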
# [7] = test system: p53 target genes (p21, MDM2, PUMA) in U2OS cells; test: Western blot / RT-PCR of p53 level and target genes in U2OS cells; type: cell-based, human
# p63γ-A167P = p63γ-A167P (Homo sapiens, UniProt Q9H3D4, A206P); test: ChIP of p63γ-A167P temperature-sensitive mutant; type: cell-based; conditions: 32 °C
# p63γ-A167P, sequence (Q9H3D4 40-487 isoform Q9H3D4-5 A206P limits assumed): as the sequence (Q9H3D4 40-487 isoform Q9H3D4-5 limits assumed) above, with A167P counted along it
# Method in brief: (§1)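 ChIP by standard procedure, read by SYBR Green real-time PCR of target promoters. Antibodies: anti-HA tag (C29F4) for p63, p73 and c-MYC; KH95 for E2F1.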
# p73β-A156I = p73β-A156I (Homo sapiens, UniProt O15350, A156I); test: ChIP of p73β-A156I temperature-sensitive mutant; type: cell-based; conditions: 32 °C
# p73β-A156I, sequence (O15350 1-499 isoform O15350-2 A156I): as the sequence (O15350 1-499 isoform O15350-2, species assumed) above, with A156I counted along it
# Method in brief: as §1
# E2F1 = E2F1 (Homo sapiens, UniProt Q01094); test: ChIP of E2F1-ER fusion protein; type: cell-based; conditions: tamoxifen-regulated E2F1-ER fusion protein
# E2F1, sequence (Q01094 whole entry, the tested form may be a part): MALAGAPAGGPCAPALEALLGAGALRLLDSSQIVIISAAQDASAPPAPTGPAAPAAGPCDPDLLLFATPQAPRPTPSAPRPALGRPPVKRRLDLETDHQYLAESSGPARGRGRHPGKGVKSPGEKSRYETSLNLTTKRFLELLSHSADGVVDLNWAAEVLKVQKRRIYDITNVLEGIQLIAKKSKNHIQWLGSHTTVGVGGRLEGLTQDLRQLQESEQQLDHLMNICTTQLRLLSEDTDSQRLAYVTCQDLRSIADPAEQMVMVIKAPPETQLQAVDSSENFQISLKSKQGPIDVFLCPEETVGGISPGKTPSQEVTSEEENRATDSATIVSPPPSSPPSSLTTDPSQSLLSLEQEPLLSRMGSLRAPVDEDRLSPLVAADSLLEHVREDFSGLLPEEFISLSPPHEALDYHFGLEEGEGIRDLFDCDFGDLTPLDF
# Method in brief: as §1
# c-Myc = c-Myc (Homo sapiens, UniProt P01106); test: ChIP of transiently expressed c-Myc; type: cell-based
# c-Myc, sequence (P01106 whole entry): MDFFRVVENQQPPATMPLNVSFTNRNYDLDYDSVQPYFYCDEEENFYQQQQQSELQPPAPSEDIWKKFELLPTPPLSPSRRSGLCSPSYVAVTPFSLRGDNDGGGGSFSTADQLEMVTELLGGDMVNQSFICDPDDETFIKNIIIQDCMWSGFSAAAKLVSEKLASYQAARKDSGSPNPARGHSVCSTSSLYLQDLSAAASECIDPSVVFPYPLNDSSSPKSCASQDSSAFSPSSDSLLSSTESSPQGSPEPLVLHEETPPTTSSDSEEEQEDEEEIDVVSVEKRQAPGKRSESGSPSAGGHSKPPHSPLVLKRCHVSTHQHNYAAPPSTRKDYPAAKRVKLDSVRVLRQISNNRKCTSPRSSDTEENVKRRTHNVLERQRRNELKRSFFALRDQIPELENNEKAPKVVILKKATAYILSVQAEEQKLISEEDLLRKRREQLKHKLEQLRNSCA
# c-Myc, sequence (P61244 whole entry partner): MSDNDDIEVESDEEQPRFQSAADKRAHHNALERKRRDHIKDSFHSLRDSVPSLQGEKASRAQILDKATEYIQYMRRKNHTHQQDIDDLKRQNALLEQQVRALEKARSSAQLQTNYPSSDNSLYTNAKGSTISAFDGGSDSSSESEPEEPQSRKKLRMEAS
# Method in brief: as §1
# p53 [8] = molecular target: T1, p53; test: p53-responsive luciferase reporter assay in transfected H1299 cells; type: cell-based; conditions: 6 h treatment
# Method in brief: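 H1299 cells (p53-null; 50,000/well) transfected 24 h by lipofection with 20 ng BP100-luciferase reporter, 5 ng CMV-lacZ and 0.2 ng CMV-p53. Then 6 h test compound. Activity expressed as luciferase/β-galactosidase ratio.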
# Foxo1 = test: Foxo1-responsive luciferase reporter assay in transfected H1299 cells; type: cell-based; conditions: 6 h treatment
# Method in brief: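 H1299 cells (50,000/well) lipofected for 24 h with 20 ng 3IRS-luciferase Foxo1 reporter, 5 ng CMV-lacZ and 10 ng CMV-Foxo1, then exposed to compound for 6 h. Readout: luciferase normalised to β-galactosidase activity.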
# [9] = test system: MDM2-mediated ubiquitination of p53; test: In vivo ubiquitination assay in H1299 cells; type: cell-based; conditions: H1299, 5 h treatment
# Method in brief: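 H1299 cells co-transfected (PEI, 36 h) with 2 μg His6-ubiquitin, 0.2 μg p53 and 2 μg MDM2 plasmids, then treated 5 h. Lysed in 6 M guanidinium buffer, bound to Ni-NTA 16 h at 23 °C, washed with urea buffers (pH8.0 then 6.3). Imidazole/SDS elution 20 min at 23 °C, DO-1 western blot.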
# [10] = molecular target: FLAG-p53-94-312 DNA-binding domain (Homo sapiens, UniProt P04637); test: Differential scanning fluorimetry; conditions: 100 μM compound, 4.5 μM protein
# Method in brief: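 FLAG-p53 94–312 expressed in E. coli (pET-28b), purified on M2 beads and FLAG-peptide eluted. DSF with 4.5 μM protein, 100 μM test compound and 5× SYPRO Orange in 50 mM HEPES pH7.4, 150 mM NaCl, 2 mM DTT, 2% DMSO. Heated 25→95 °C at 1 °C/min, read every 0.5 °C at 610 nm, quadruplicate. ΔTm taken against DMSO wells.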
# [11] = molecular target: TAF1 bromodomain 2 (aa 1501–1635) (Homo sapiens, UniProt P21675); test: Differential scanning fluorimetry; type: binding; conditions: 100 μM compound, 4.5 μM protein
# TAF1 bromodomain 2 (aa 1501–1635), sequence (P21675 1522-1656): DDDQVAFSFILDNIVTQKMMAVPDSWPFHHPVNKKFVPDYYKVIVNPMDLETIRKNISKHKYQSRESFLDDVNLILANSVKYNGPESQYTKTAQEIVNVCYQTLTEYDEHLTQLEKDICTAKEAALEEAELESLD
# Method in brief: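 TAF1 second bromodomain (residues 1501–1635) purified by Ni-NTA and size exclusion. Thermal shift with 4.5 μM protein, 100 μM compound and 5× SYPRO Orange in HEPES pH7.4/150 mM NaCl/2 mM DTT/2% DMSO. Ramp 25–95 °C at 1 °C/min, fluorescence at 610 nm every 0.5 °C, four replicates. ΔTm relative to DMSO reference.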
# Primary mouse thymocytes = test: Primary mouse thymocytes, radiation-induced apoptosis and viability; type: cell-based
# C57BL/6 mice = test: Radiation toxicity in mice; type: in vivo, mouse
# p53 [12] = molecular target: T1, p53; test: Trypsin digestion sensitivity of p53; type: biochemical
# p53 [13] = molecular target: T1, p53; test: Glutaraldehyde crosslinking of p53 in H1299 extract; type: biochemical; conditions: 10 μM NSC194598
# Method in brief: (§2)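 H1299 cells transiently transfected with pcDNA3 FLAG-tagged wild-type or mutant p53 were lysed in HEPES buffer (50 mM HEPES pH 8.0, 5 mM EDTA, 150 mM NaCl, 0.5% NP-40, protease inhibitors) and spun to clear. Lysate was held with 10 μM test compound for 20 min at 23 °C. It was then crosslinked with 0.01–0.1% glutaraldehyde for 5 min at 23 °C and quenched with Tris-HCl pH 8.0 to 100 mM. Monomer, dimer and tetramer were read by western blot (FL393).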
# p53 [14] = molecular target: p53 (Homo sapiens, UniProt P04637, R175H); test: as above; type: biochemical; conditions: 10 μM NSC194598
# Method in brief: as §2
# p53 [15] = molecular target: T1, p53; test: In vitro oligomer formation of HA-p53 and FLAG-p53; type: biochemical
# H1299-p53-A138V cells = test: Western blot in H1299-p53-A138V temperature-sensitive cells; type: cell-based; conditions: activated at 32 °C, 8 h
# Method in brief: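 H1299 (p53-null) cells stably carrying temperature-sensitive p53-A138V were grown in DMEM with 10% FBS. They were kept at 39 °C or shifted to 32 °C with test compound for 8 h. Cells were lysed in 50 mM Tris-HCl pH 8.0, 5 mM EDTA, 150 mM NaCl, 0.5% NP-40 and protease inhibitors. p53 and target genes were resolved by SDS-PAGE and western blot.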
# SJSA cells = test: Western blot in SJSA cells; type: cell-based; conditions: 5–20 μM
# Method in brief: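 SJSA cells (MDM2-amplified) were co-treated with the MDM2 inhibitor Nutlin and test compound for 32 h. Lysis was in NP-40/Tris buffer with protease inhibitors, followed by SDS-PAGE and western blot for p53 level and target-gene induction, including p21.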
# HCT116-p53−/− cells = test: Western blot in HCT116-p53−/− cells; type: cell-based
# [16] = test system: G-quadruplex DNA structures; conditions: cited from earlier work
# RET oncogene = conditions: cited from earlier work
# full-length luciferase = full-length luciferase (Photinus pyralis, UniProt P08659); test: Full-length luciferase activity; type: biochemical, Firefly
# [17] = U2OS, compound alone, 10, 20 μM
smiles,measurement,setting,value
[O-][n+]1c(CN2CCCCC2)nc2cccc3c2c1-c1ccccc1-3 [NSC194598],IC50,p53-Cluc fusion protein,180 nM
same,Inhibition of p53 DNA binding in competition assay,p53 [1],inhibited
same,Inhibition of p63γ DNA binding in competition assay,p63γ,inhibited
same,Inhibition of p73β DNA binding in competition assay,p73β,inhibited
same,Effect on TCF1 competition with zinc finger protein,TCF1 [2],without effect
same,Inhibition of DNA binding of p53 DNA-binding domain (90–312) (pull down),p53 [3]; 2.5 μM NSC194598,still showed inhibition
same,Inhibition of DNA binding of p53 deletion mutant 1–360 (pull down),p53 [3]; 2.5 μM NSC194598,strongly inhibited
same,Inhibition of DNA binding of p53 deletion mutant 90–393 (pull down),p53 [3]; 2.5 μM NSC194598,strongly inhibited
same,DNA binding of compound-treated FLAG-p53 after short wash,"p53 [3]; 10 μM for 30 min, wash 3 min",did not bind DNA
same,DNA binding of compound-treated FLAG-p53 after extensive wash,"p53 [3]; 10 μM for 30 min, wash 3 h",regained DNA-binding activity
same,Inhibition of p53 DNA binding in oligonucleotide pull down,p53 [3],inhibited p53 DNA binding
same,Inhibition of TCF1 DNA binding in oligonucleotide pull down,TCF1 [4],did not inhibit
same,Effect on ZF1-Nluc/ZF2-Cluc complementation readout,[5],did not stimulate readout
same,"p53 occupancy at the p21 promoter (ChIP), compound alone",p53 [6]; [17],increased p53 occupancy
same,p53 occupancy at p21 and MDM2 promoters (ChIP),"p53 [6]; irradiated U2OS cells, 4 hrs",reduced p53 occupancy
same,p21 induction after p53 activation by Nutlin and doxorubicin,[7]; MDM2 inhibitor Nutlin or doxorubicin,inhibited p21 induction
same,"p21, MDM2, PUMA protein and mRNA expression",[7]; U2OS after irradiation,"inhibition of p21, MDM2, PUMA protein and mRNA expression"
same,"p53 target gene expression, compound alone at 40 μM","[7]; U2OS, 40 μM",decline in p53 target gene expression
same,Decrease of MDM2/p53 ratio,"[7]; U2OS, 4 h treatment",~ 50%
same,"p53 level and target genes p21 and MDM2, compound alone",[7]; [17],caused p53 accumulation and upregulation of target genes p21 and MDM2
same,p53 mRNA level,[7]; compound alone,no increase in p53 mRNA level
same,γH2AX and p53 Ser15 phosphorylation (DNA damage),[7]; compound alone,no increase of γH2AX or p53 Ser15 phosphorylation
same,In vivo DNA binding by p63γ-A167P (ChIP),p63γ-A167P,inhibited
same,In vivo DNA binding by p73β-A156I (ChIP),p73β-A156I,inhibited
same,DNA binding of E2F1 (ChIP),E2F1,did not inhibit
same,DNA binding of c-Myc (ChIP),c-Myc,did not inhibit
same,p53 activation of p53-responsive luciferase reporter,p53 [8],inhibited
same,Foxo1 activation of its luciferase reporter,Foxo1,did not inhibit
same,MDM2-mediated ubiquitination of p53,[9],had no effect
same,Increase in melting temperature (ΔTm) of FLAG-94-312,[10],0.5 °C
same,Effect on melting temperature of TAF1 bromodomain 2,[11],did not affect
same,p53 level in irradiated thymocytes,"Primary mouse thymocytes; 1 μM or higher, with IR",reduced p53 level
same,PARP and Caspase 3 cleavage after IR,"Primary mouse thymocytes; 0.5–10 μM, 6 h, dose-dependent",blocked PARP and Caspase 3 cleavage
same,Thymocyte viability after IR (trypan blue exclusion),"Primary mouse thymocytes; 20 hours after 5 Gy IR, 5 μM",increased thymocyte viability
same,"p53 level and cleaved PARP, compound alone","Primary mouse thymocytes; high concentrations, no IR",caused p53 accumulation
same,Thymocyte viability with compound alone (trypan blue exclusion),Primary mouse thymocytes; no IR,did not lose viability
same,p53 or PARP cleavage in the thymus of treated animals (western blot),C57BL/6 mice; data not shown,did not reveal increase of p53 or PARP cleavage
same,Body weight after irradiation,"C57BL/6 mice; single i.p. injection of 80 μg, 8 Gy",did not prevent body weight loss
same,Survival after irradiation,"C57BL/6 mice; single i.p. injection of 80 μg, 8 Gy, 40-day observation",statistically significant improvement in survival
same,p53 sensitivity to trypsin digestion,p53 [12],did not change sensitivity to trypsin digestion
same,"Crosslinking banding pattern of dimer and tetramer, wt p53",p53 [13],detected changes in the banding pattern
same,Crosslinking pattern of R175H conformational mutant,p53 [14],did not affect the crosslinking pattern
same,Oligomer formation of HA-p53 and FLAG-p53,p53 [15],did not inhibit oligomer formation
same,p21 induction and p53 level in H1299-p53-A138V,H1299-p53-A138V cells,inhibited p21 induction without changing p53 level
same,p53 accumulation and p21 expression in SJSA versus U2OS,SJSA cells,much weaker p53 accumulation and p21 expression
same,Induction of p21 and MDM2 in p53-null cells,HCT116-p53−/− cells,did not induce p21 and MDM2
same,Binding to G-quadruplex DNA structures,[16],binds G-quadruplex DNA structures
same,Transcription of RET oncogene,RET oncogene,inhibits the transcription of RET oncogene
"Cc1ccc(C(=O)Cn2c3c(sc2=N)CCCC3)cc1 [PFTα, Pifithrin-α, reference compound]",Inhibition of p53 DNA binding in oligonucleotide pull down,p53 [3],had no effect
same,Effect on ZF1-Nluc/ZF2-Cluc complementation readout,[5],inhibited
same,Effect on activity of full-length luciferase,full-length luciferase,inhibited
